System: MS2 coat protein
Experiment: apparent Kd, MS2 coat protein; higher = weaker binding; RNA-MaP array; FMN 200 µM where present
Method in brief: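 The titrant was SNAP-549-labelled MS2 coat protein, run from 0.7 or 1.5 nM in doubling steps to 3 µM. It was applied to designs transcribed by stalled E. coli RNA polymerase on Illumina sequencing-chip clusters, without ligand first and then with constant ligand, in 100 mM Tris-HCl pH 7.5, 80 mM KCl, 4 mM MgCl2, BSA, DTT, yeast tRNA and Tween-20. The apparent Kd is the median of filtered per-cluster binding-curve fits, with green signal normalised to red-channel RNA signal and control-cluster median Fmax.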

[1] = designed as: OFF switch for flavin mononucleotide, no ligand
[2] = ligand present: flavin mononucleotide, designed as: OFF switch for flavin mononucleotide
[3] = designed as: ON switch for flavin mononucleotide, no ligand
[4] = ligand present: flavin mononucleotide, designed as: ON switch for flavin mononucleotide

Sequence	apparent Kd [1] [nM]	apparent Kd [2] [nM]	apparent Kd [3] [nM]	apparent Kd [4] [nM]
CCUCCGUAUUAGGAUAUCGUCCCGGAAACGGGACGAGAAGGAAUAACAUGAGGAUCACCCAUGUUAACGUGAUG	18.8	46.7	–	–
GGACAGUCAGGAUAUACAUGAGGAUCACCCAUGUUGAGAUGUGAAAGGGCGGGAGUAGGUAGAAGGGACGAGAG	31.3	27.5	–	–
AUCAGCUCGUCAGGAUAUACGUCACUGCGUCAUCAGUGUGGUAAGAUCACAUGAGGAUCACCCAUGUAGAAGGGACGAGCUGAU	15.5	234	–	–
GGUACUCAAAGAGUACCAAUACGAACAUGAGGAUCACCCAUGUAGGAUAUGCUACUCAAAGAGUAGCAGAAGGAUAUGAUCCAU	77.2	105	–	–
GUGUAGAUAGGAUAUGCAAGAGUCUAGCGAAGCUAGAUUCUACAUGAGGAUCACCCAUGUAGAAGGGUCUACAC	18.3	16.1	–	–
UCGUGAAGGAUAGGAUAUGGACAUGAGGAUCACCCAUGUACAUGGGAAUGAAUACUGAAUUUGUACUAGAAGGGUUACAUAAAU	44.4	39.5	–	–
UAUGAGCGAGGAUAUGCUUGGGACGUCGUUCUUGCGGCGAGACAUGAGGAUCACCCAUGUAGAAGGCGCGAGCG	18.4	18.5	–	–
AGCCUGCUGCGAGGAUAUCAACUAAAGGGUCCGAUUUCCGAGCGGAACAUGAGGAUCACCCAUGUUGAGAAGGCGCGAGUAUAG	25.6	182	–	–
GGAUCCAACACAGGAUAUGCUGGACCUUGUCCAGCAGAAGGGUGAAGAACAUGAGGAUCACCCAUGUGGAUCCAUAUAUUUAAU	–	–	240	14.6
AAUAUAAAGAGCUGGUACUCAAUAACAUGAGGAUCACCCAUGUAGGAUAUCAGCACGAUAAGUGCUGAGAAGGACAUCCAGCUC	16.6	29.4	–	–
AUUAUGACCGAGUUAUAGUUCCUAACAUGAGGAUCACCCAUGUAGGAUAUCAGCACGAUAAGUGCUGAGAAGGACAUCUCGGUC	13.3	13.9	–	–
CGAGGUGGAGUGAGGAUAUCGUGUUCGAAAGAACGUGAGAAGGCACAUGAGGAUCACCCAUGUGAUCCUGCUCG	105	360	–	–
AUUUAGAGAGGAUAUAUUAUGUGAAACAUGAGGAUCACCCAUGUAAUAUGAUGGAUAUAAAUAGAAGGCUCAUUUA	33	24.4	–	–
GAGGAACAUGAGGAUCACCCAUGUGAGGAUAUGCAUAGUGAGGUAGUAGACGUUGAAUGCAGAAGGUACACUGA	47.6	34.3	–	–
AGUAGAUCAGGAUAUACAUGAAAGAUCAAAAUGUCCAAUCUACAUGAGGAUCACCCAUGUAGAAGGGAUCUACA	17.1	23	–	–
GGGUACAUCGGAGGAUAUCCUGUAAAUACAUGAGGAUCACCCAUGUCGAUGGAGACAUCGGAGAUUGAGAAGGCCGAUGUACCG	–	–	35	6.74
AGGAAACAUGAGGAUCACCCAUGUAAAAGGUGGUUAGGAUAUGCGAUAAUAAAAAUAAUAGCAGAAGGGACAAGAA	–	–	511	432
GACGAAUAGCUAGGAUAUCGUAAAUCAUUGGUAGUCUCUAUUCACAUGAGGAUCACCCAUGUAAUCGAGAAGGAGCACUCGUUC	80.4	240	–	–

Sequence	apparent Kd [1] [nM]	apparent Kd [2] [nM]	apparent Kd [3] [nM]	apparent Kd [4] [nM]
UGAGGACAUGAGGAUCACCCAUGUAGGCCACAAUCAGGAUAUGCAUUAAGGUACCUAAGAGUAGAAGGGAUUCGAG	–	–	82.1	75.6
GUAGUGUAUGUAGGAUAUGUGAAGGAAACAUUUACAGAAGGACAUGAGGAUCACCCAUGUAUUACAGUCAGCAAUCUGACUGUU	23.6	41.2	–	–
AGCAUGUGAGGAUAUGCGGACUCCGGUAAAUCUGGAGUCCAGUAGAAGGCACAUGAGGAUCACCCAUGUGAUAA	98.3	83.2	–	–
CCCGCAACAUGAGGAUCACCCAUGUAGGAUAUCGCUAUUGUAAUCAUGAAACAUGAUUACAAUAGCGAGAAGGACAUAUGCGGG	6.77	10.4	–	–
GCAUUGAUAACAGGAUAUAUGUAUCCUACAUGAGGAUCACCCAUGUAGGUGAUCAGCCGCGAUAAGUAGAAGGGUUAUCAAUGC	–	–	18	13.7
UACUAAAAGGAGGAUAUCGUAUCGGAGACGAUACGAGAAGGCUUAACAUGAGGAUCACCCAUGUUCUUCAAUAU	15.8	18.2	–	–
UUGGCAACGUAGAAGGGUGACAUGAGGAUCACCCAUGUGCCGAUAUUUCUCGAGAUAUGUCGGCCACAGGAUAUACGUGCGAAC	–	–	107	120
GCCAGUUAUGUAGGAUAUGCGAAGCGAGCCUGAGCAGAAGGACAUGAGGAUCACCCAUGUAUUGCGGUUUGAGUACUGAUCGCU	27.9	107	–	–
UGAUCUAUGUAGAAGGCCCAUAUCUAUAUUUAGGGAGGAUAUACAUGAGGAUCACCCAUGUAUAGAGCUAGUGGACUGGUCAGC	48	69.4	–	–
CGUGCGUAUGUGAGGAUAUGCUGGUCCUUGGAUCAGCAGAAGGCACAUGAGGAUCACCCAUGUGGUGUCGUACC	262	44.1	–	–
GCCGAUUAAGUGAGGAUAUACCUAUGGAUACAUAGGUAGAAGGUACAUGAGGAUCACCCAUGUUCCUCAUCGGC	10	12.2	–	–
GUAGCAUACGGAGGAUAUUCAUACCGGAAACGGACAUGAGGAUCACCCAUGUGGCGAAAGCCAUGGGAGAAGGCCGUAUGCUAC	–	–	318	149
GCGAGGACGGCAGGAUAUUGACAUGAGGAUCACCCAUGUAUUUGGGAGUGUUCACUGAAUUCUUACGAGAAGGGCCGUCCACGC	312	261	–	–
GCGAUUUUGUAAGGAUAUAUACGAGUUUCAAGUGUAGAAGGUACUUACAUGAGGAUCACCCAUGUAUACAUGGAUAAUAGUCGC	–	–	269	136
CCAUAUAACUGAGGAUAUGAUCACCACUAACAUUCAGAAGGCAGACAUGAGGAUCACCCAUGUGAUUUCUCAAUAUUAUACAUC	572	363	–	–
AGGGUAUGAACAUGAGGAUCACCCAUGUAAACGGAAACGAAUGAGGAUAUCGAUAGCAAAGCUAUCGAGAAGGCAUGGGACCCU	–	–	286	49.1
CACAUGGUUACAGGAUAUGUUAGGUUGCAGUUGAUUGGUUAUUAAAAUAUUACAGAAGGGUAAGACAUGAGGAUCACCCAUGUG	–	–	175	97.5
GUACUGUAGUGAGGAUAUACGAGAUCGAUAGAUCGGCGAUCCAUAUAUACAUGAGGAUCACCCAUGUAGAAGGCACUUCAGUAC	7.02	93.4	–	–

Reference: the EternaBench riboswitch data
